One may read the IC50 as the midpoint of a concentration-inhibition curve. Higher therefore signals lower potency.

*1 amine or outer side, *2 acyl side, *3 side chain or, on linkers, in order; H or OH if unused. Where a SMILES comes first, the peptide text is derived from it. [ ]: non-standard residue; d: D form. The star is where a group is joined. ξ: configuration not given here. Sta(3ξ) = CC(C)C[C@H](N[*:1])C(O)CC(=O)[*:2]; X1 = CC(C)CC(N[*:1])C(O)CC(C(=O)[*:2])C(C)C; Sta = CC(C)C[C@H](N)[C@@H](O)CC(=O)O; NMeH = CN[C@@H](Cc1c[nH]cn1)C(=O)O; NHCH2(2-pyridyl) = c1ccc(CN*)nc1; Isobutyryl = CC(C)C(=O)*; Boc = CC(C)(C)OC(=O)*

In assay [1] the target is T1, Pepsin A (Homo sapiens, UniProt P0DJD9). The assay is described as follows: Inhibition of human pepsin at pH 2.0.
For assay [2], the target named is T2, Cathepsin D (Bos taurus, UniProt P80209).
T2 sequence (P80209 whole entry): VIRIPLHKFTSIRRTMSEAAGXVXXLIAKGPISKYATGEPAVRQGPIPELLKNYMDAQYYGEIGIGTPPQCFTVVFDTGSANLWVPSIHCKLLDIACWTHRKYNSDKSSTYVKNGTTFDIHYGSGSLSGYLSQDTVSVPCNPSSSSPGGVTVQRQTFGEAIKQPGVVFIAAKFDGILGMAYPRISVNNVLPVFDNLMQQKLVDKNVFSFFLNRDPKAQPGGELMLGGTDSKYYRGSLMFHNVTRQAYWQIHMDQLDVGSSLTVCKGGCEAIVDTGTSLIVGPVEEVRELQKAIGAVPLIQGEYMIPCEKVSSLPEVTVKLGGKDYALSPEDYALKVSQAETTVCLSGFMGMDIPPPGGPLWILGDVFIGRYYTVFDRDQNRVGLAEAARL
The experiment in a line: Inhibition of bovine cathepsin D at pH 3.2.

Assay [3] has as its target T1, Pepsin A. The assay is described as follows: Inhibition of human pepsin at pH 3.1.
Assay [4] deals with T2, Cathepsin D. The assay is described as follows: Inhibition of bovine cathepsin D at pH 3.1.
For assay [5], the target named is T3, Renin (Homo sapiens, UniProt P00797).
T3 sequence (P00797 whole entry): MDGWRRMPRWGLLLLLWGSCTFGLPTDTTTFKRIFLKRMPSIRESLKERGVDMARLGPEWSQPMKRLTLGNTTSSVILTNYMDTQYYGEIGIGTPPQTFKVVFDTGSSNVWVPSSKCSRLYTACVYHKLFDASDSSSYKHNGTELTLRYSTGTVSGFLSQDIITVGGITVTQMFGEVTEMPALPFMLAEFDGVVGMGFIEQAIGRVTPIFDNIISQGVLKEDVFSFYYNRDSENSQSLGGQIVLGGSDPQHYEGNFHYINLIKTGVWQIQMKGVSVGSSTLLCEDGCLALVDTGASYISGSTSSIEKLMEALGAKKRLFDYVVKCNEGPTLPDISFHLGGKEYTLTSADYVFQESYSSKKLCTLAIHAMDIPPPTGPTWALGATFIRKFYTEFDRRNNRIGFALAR
The experiment in a line: Inhibition of human renin at pH 6.0.

Assay [6] addresses T3, Renin. The assay is described as follows: Inhibition of human renin at pH 7.0.
The target of assay [7] is T4, Pepsin A (Sus scrofa, UniProt P00791). The assay is described as follows: Inhibition of porcine pepsin at pH 2.0.
In assay [8] the target is T4, Pepsin A. The assay is described as follows: Inhibition of porcine pepsin at pH 4.0. The gist of the method:
(§1)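 Hydrolysis was followed as the absorbance drop at 290 nm over the first 5–10% of reaction. Percent activity was plotted against inhibitor concentration to give IC50, and Ki = (IC50 − 0.5Et)/(1 + S/Km).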

The target in assay [9] is T3, Renin. The assay is described as follows: Inhibition of human renin at pH 7.4.
The target of assay [10] is T4, Pepsin A. The assay is described as follows: Inhibition of porcine pepsin at pH 1.9.
Assay [11] concerns the target T2, Cathepsin D. The experiment in a line: Inhibition of bovine cathepsin D at pH 3.3(no inhibition).
Assay [12] deals with T4, Pepsin A. The experiment in a line: Inhibition of porcine pepsin at pH 4. The gist of the method:
as §1

Assay [13] deals with T4, Pepsin A. The experiment in a line: Inhibition of porcine pepsin at pH 4.0 (time-dependent inhibition, T1/2>30 s).

T4 sequence (P00791 whole entry): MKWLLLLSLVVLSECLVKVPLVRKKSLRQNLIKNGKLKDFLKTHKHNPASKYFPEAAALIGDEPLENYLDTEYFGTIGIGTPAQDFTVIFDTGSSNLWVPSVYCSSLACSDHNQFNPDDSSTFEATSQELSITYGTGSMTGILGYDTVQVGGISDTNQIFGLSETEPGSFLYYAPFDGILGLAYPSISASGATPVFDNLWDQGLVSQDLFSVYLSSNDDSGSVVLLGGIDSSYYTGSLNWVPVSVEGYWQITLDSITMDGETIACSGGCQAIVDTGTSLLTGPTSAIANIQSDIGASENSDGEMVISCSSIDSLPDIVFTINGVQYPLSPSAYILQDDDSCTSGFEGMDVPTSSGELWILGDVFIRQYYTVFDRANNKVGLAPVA
T1 sequence (P0DJD9 whole entry): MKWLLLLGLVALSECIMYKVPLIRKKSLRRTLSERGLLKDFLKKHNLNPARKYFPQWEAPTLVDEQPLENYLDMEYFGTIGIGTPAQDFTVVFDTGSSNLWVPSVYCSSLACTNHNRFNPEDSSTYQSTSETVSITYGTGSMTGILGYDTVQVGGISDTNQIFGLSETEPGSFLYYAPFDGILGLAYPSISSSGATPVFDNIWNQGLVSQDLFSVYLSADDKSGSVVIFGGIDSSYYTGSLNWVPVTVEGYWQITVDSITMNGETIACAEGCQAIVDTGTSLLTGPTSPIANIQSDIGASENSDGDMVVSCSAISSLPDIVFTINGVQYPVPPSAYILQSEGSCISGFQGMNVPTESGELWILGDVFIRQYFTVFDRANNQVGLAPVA

In the case of `CC[C@H](C)[C@H](NC(=O)C(F)(F)C(=O)[C@H](CC(C)C)NC(=O)[C@H](Cc1c[nH]cn1)NC(=O)[C@H](Cc1ccccc1)NC(=O)OC(C)(C)C)C(=O)NCc1ccccn1`, the IC50 turned out to be 42000 nM in assay [1], 1700 nM in assay [2], 60000 nM in [3] and 40000 nM in assay [4].

Regarding `CC[C@H](C)[C@H](NC(=O)C(F)(F)C(=O)C(CC(C)C)NC(=O)[C@H](Cc1c[nH]cn1)NC(=O)[C@H](Cc1ccccc1)NC(=O)OC(C)(C)C)C(=O)NCc1ccccn1` (stereo not given in full), the figures for the IC50 in assay [5] and in [6] were 1.4 nM and 10 nM, respectively. The compound `COC(=O)CC(O)[C@H](CC(C)C)NC(=O)[C@H](C)NC(=O)CC(O)[C@H](CC(C)C)NC(=O)[C@@H](NC(=O)[C@H](Cc1ccccc1)NC(=O)OCc1ccccc1)C(C)C` (stereo not given in full) returned an IC50 in assay [7] of 60 nM. `COC(=O)CC(O)[C@H](CC(C)C)NC(=O)[C@H](C)NC(=O)CC(O)[C@H](CC(C)C)NC(=O)[C@H](Cc1ccccc1)NC(=O)[C@H](Cc1ccccc1)NC(=O)OC(C)(C)C` (stereo not given in full): the IC50 in assay [7] turned out to be 14 nM; in assay [5] it was 3.5 nM. The corresponding values for `COC(=O)CC(O)[C@H](CC(C)C)NC(=O)[C@H](C)NC(=O)CC(O)[C@H](CC(C)C)NC(=O)[C@H](Cc1c[nH]cn1)NC(=O)[C@H](Cc1c[nH]c2ccccc12)NC(=O)OC(C)(C)C` (stereo not given in full) are 850 nM and 5.5 nM. For `COC(=O)[C@H](Cc1ccccc1)NC(=O)[C@H](CC(C)C)NC(=O)CC(O)[C@H](CC(C)C)NC(=O)CCCNC(=O)[C@H](Cc1ccccc1)NC(=O)[C@@H]1CCCN1C(=O)CCCN` (stereo not given in full), the Ki in assay [8] was under 1 nM; in [9], 9 nM. The corresponding values for `COC(=O)[C@H](Cc1ccccc1)NC(=O)[C@H](CC(C)C)NC(=O)CC(O)[C@H](CC(C)C)NC(=O)[C@H](Cc1c[nH]cn1)NC(=O)COC(=O)C(C)(C)C` (stereo not given in full) are 67 nM and 1100 nM.

As to `COC(=O)[C@H](Cc1ccccc1)NC(=O)[C@H](CC(C)C)NC(=O)CC(O)[C@H](CC(C)C)NC(=O)[C@H](CC(C)C)NC(=O)COC(=O)C(C)(C)C` (stereo not given in full), the Ki in assay [8] amounted to 12 nM; in assay [9], 1700 nM. With `CC(C)CC(NC(=O)CCc1ccccc1)SCC(O)C(CC1CCCCC1)NC(=O)[C@H](Cc1cnc[nH]1)NC(=O)[C@H](Cc1ccccc1)NC(=O)OC(C)(C)C` (stereo not given in full), the figures for the IC50 in [10], in assay [5] and in [4] were over 100000 nM, 7 nM and over 100000 nM, respectively. Regarding `CC[C@H](C)[C@H](NC(=O)[C@@H](NC[C@H](CC(C)C)NC(=O)[C@H](Cc1c[nH]cn1)NC(=O)[C@H](Cc1ccccc1)NC(=O)[C@@H]1CCCN1C(=O)[C@H](Cc1c[nH]cn1)NC(=O)[C@@H]1CCCN1)C(C)C)C(=O)N[C@@H](Cc1c[nH]cn1)C(=O)N[C@@H](CCCCN)C(=O)O`, the IC50 is over 700000 nM in [11] and 10 nM in assay [6]. Regarding `CC[C@H](C)[C@H](NC(=O)C(CC(O)C(CC(C)C)NC(=O)[C@H](Cc1c[nH]cn1)N(C)C(=O)[C@H](Cc1ccccc1)NC(=O)[C@@H]1CCCN1C(=O)OC(C)(C)C)C(C)C)C(=O)NCc1ccccn1` (stereo not given in full) (Boc-PF[NMeH][X1]I-{NHCH2(2-pyridyl)}), the IC50 in [2] came to 6300 nM; in assay [7], 6800 nM; in assay [5], 0.26 nM. For the compound `COC(=O)[C@H](Cc1ccccc1)NC(=O)[C@H](C)NC(=O)C[C@H](O)[C@H](CC(C)C)NC(=O)[C@H](Cc1c[nH]cn1)NC(=O)CNC(=O)[C@@H](N)Cc1ccccc1` (H-FGH[Sta]AF-OMe), the Ki in [12] worked out at 150 nM. For the compound `COC(=O)[C@H](Cc1ccccc1)NC(=O)[C@H](C)NC(=O)C[C@H](O)[C@H](CC(C)C)NC(=O)[C@@H](NC(=O)CNC(=O)[C@@H](N)Cc1ccccc1)C(C)C` (H-FGV[Sta]AF-OMe), the Ki in assay [13] was under 1 nM. For the compound `CC(C)C[C@H](NC(=O)CC(O)[C@H](CC(C)C)NC(=O)[C@H](Cc1c[nH]cn1)NC(=O)[C@H](Cc1ccccc1)NC(=O)[C@@H]1CCCN1C(=O)[C@@H](N)Cc1c[nH]cn1)C(=O)N[C@@H](Cc1ccccc1)C(N)=O` (stereo not given in full) (H-HPFH[Sta(3ξ)]LF-NH2), the Ki in [8] came out at 34 nM; in assay [9], 8 nM. The like results for `CC(C)C[C@H](NC(=O)CC(O)[C@H](CC(C)C)NC(=O)[C@H](C)NC(=O)[C@H](Cc1ccccc1)NC(=O)[C@@H]1CCCN1C(=O)[C@H](Cc1c[nH]cn1)NC(=O)C(C)C)C(=O)N[C@@H](Cc1ccccc1)C(N)=O` (stereo not given in full) (Isobutyryl-HPFA[Sta(3ξ)]LF-NH2) were, in that order, 4 nM and 99 nM. For the compound `CC(C)C[C@H](NC(=O)CC(O)[C@H](CC(C)C)NC(=O)[C@H](Cc1c[nH]cn1)NC(=O)[C@H](Cc1ccccc1)NC(=O)[C@@H]1CCCN1C(=O)[C@H](Cc1c[nH]cn1)NC(=O)C(C)C)C(=O)N[C@@H](Cc1ccccc1)C(N)=O` (stereo not given in full) (Isobutyryl-HPFH[Sta(3ξ)]LF-NH2), the Ki stood at 23 nM in assay [8] and 16 nM in [9].

Regarding `COC(=O)CC(O)[C@H](CC(C)C)NC(=O)[C@H](C)NC(=O)CC(O)[C@H](CC(C)C)NC(=O)[C@H](Cc1cnc[nH]1)NC(=O)[C@H](Cc1ccccc1)NC(=O)OC(C)(C)C` (stereo in doubt; 15), in [7], the midpoint of inhibition, the IC50, lay at 1300 nM. Still for that read-out and setting: then `COC(=O)CC(O)[C@H](CC(C)C)NC(=O)[C@H](C)NC(=O)CC(O)[C@H](CC(C)C)NC(=O)[C@H](Cc1cnc[nH]1)NC(=O)[C@H](Cc1ccccc1)NC(=O)OC(C)(C)C` (stereo in doubt; 17), with 1300 nM.

Source of the values: ChEMBL document CHEMBL1124219, “Inhibition of porcine pepsin by two substrate analogues containing statine. The effect of histidine at the P2 subsite on the inhibition of aspartic proteinases” (J Med Chem, 1988).
